Test [1] addresses Pantothenate synthetase (Mycobacterium tuberculosis (strain ATCC 25618 / H37Rv)) (UniProt P9WIL5). Briefly: Recombinant Mtb pantothenate synthetase (PanC) inhibitors, coupled enzyme, confirmatory (AID 375; call rule not given here;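 further: 0% = full reaction with vehicle and 100% = no enzyme background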). To be noted: coupled enzyme assay; at 10 µM, stronger effect = higher value.
The nature of test [2]: reducers of endogenous Her2 protein level, primary screen, SKBR3 breast tumor cells, AlphaScreen, ATP viability (AID 461;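 active means Her2 level under about 52% in both replicate screens, with viability over 70% of control, limit read from the data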;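 on Her2 level: lower value means less Her2 protein in the cells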;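 on viability: percent of carrier control wells set as 100% viability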). To be noted: 18-24 h, measured here: SKBR3 viability, ATP luminescence, at 10 µM. Background: In Alpha technology, singlet oxygen from a donor bead excites a nearby acceptor bead.
Test [3] deals with Receptor tyrosine-protein kinase erbB-2 (Homo sapiens) (UniProt P04626). The test is described as above. Particulars: 18-24 h, at 10 µM, stronger effect = lower value.
The nature of test [4]: SK-BR-3 cell growth inhibitors, pilot screen, 24 h, human (AID 572;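 active means viability at or below 10% of carrier control in both of two separate runs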;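 further: compound exposure lasted between 18 and 24 h rather than exactly 24 h; 100% = carrier-treated control wells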). To be noted: SK-BR-3 viability, CellTiter-Glo luminescence, at 10 µM, stronger effect = lower value. (ATP-based viability assays read luminescence as a measure of living cells.)
A short description of test [5]: HUVEC growth inhibition – cell-based, human, primary screen (AID 575;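 active means viability at or below 30% in both replicate assays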;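 further: 100% = median of untreated cell wells with 0.1% DMSO on each plate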). To be noted: HUVEC proliferation, CellTiter-Glo luminescence, 72 h; at 10 µM; stronger effect = lower value. The procedure, abridged: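 Material: primary human umbilical vein endothelial cells / Schedule: 72 h exposure, 37 °C, 5% CO2, 30 min RT equilibration / Signal: ATP-based CellTiter-Glo luminescent read / Read-out basis: percent of median DMSO-control luminescence / Control set: 32 DMSO-only cell-control wells (high), 32 MePR drug-control wells (low) per plate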

Test [6] in a line: growth inhibitors of H69AR lung tumor, primary screen, human, duplicate replicates (AID 580;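 active means viability at or under a set limit in both replicates, limit being median viability minus 3 SD, cut at about 48% in these data, passing the limit was not always enough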;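 further: 100% = mean luminescence of untreated wells and 0% = no signal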). Particulars: H69AR lung tumor cells viability, ATP luminescence, 72 h; at 10 µM; stronger effect = lower value.
Test [7] in a line: reversal of MRP1-mediated doxorubicin resistance, pilot screen, H69AR cells, doxorubicin co-treatment (AID 601). To be noted: CellTiter-Glo, 72 h, at 10 µM; for differential viability (reversal): stronger effect = higher value.
The nature of test [8]: 384-well plate pilot, post-Golgi transport modulator project, inhibition of yeast transport mutant growth (AID 636; in the data active means inhibition above about 31%). To be noted: absorbance 615 nm, about 18 h, stronger effect = higher value.
Test [9] in a line: growth suppression of yeast trafficking mutant, preliminary HTS, modulators of trafficking downstream of Golgi apparatus project, 1536-format plate, OD 615 nm (AID 637; in the data active means inhibition above about 30%). To be noted: yeast transport mutant growth, absorbance 615 nm, 18 h; stronger effect = higher value.
The mark [10] stands for this setting: H69AR cells + 2 uM doxorubicin, measured here: viability with 2 uM doxorubicin, stronger effect = lower value.
The mark [11] stands for this setting: H69AR cells, compound alone cytotoxicity.

Each structure is given as a SMILES string. Where “and” joins values, the source holds several entries; their conditions need not be identical. Equal entries are not always repeated. Calls of active or inactive are those of the source.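 How the source made its calls, unless noted: active means viability loss from added drug above about 55%, and viability with drug at most 40%, in both replicates (limit read from the data, passing the limit was not always enough); inconclusive means both conditions met in only one replicate; inactive means neither replicate meets both conditions.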

What is called inhibition is the drop in the measured response relative to a control, in per cent. As usually defined, the viability is a read-out of living cells in per cent, often relative to untreated cells.

Chain of Pantothenate synthetase (Mycobacterium tuberculosis (strain ATCC 25618 / H37Rv)) (P9WIL5 whole entry, looked up): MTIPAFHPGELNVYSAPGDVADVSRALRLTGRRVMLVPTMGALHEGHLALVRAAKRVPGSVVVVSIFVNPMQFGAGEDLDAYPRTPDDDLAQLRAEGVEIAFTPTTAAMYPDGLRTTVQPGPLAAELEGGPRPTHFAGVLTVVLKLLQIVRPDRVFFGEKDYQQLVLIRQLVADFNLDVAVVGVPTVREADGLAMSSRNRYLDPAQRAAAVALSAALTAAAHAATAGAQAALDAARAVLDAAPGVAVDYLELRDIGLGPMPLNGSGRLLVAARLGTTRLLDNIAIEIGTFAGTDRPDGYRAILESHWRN
Chain of Receptor tyrosine-protein kinase erbB-2 (Homo sapiens) (P04626 whole entry, looked up): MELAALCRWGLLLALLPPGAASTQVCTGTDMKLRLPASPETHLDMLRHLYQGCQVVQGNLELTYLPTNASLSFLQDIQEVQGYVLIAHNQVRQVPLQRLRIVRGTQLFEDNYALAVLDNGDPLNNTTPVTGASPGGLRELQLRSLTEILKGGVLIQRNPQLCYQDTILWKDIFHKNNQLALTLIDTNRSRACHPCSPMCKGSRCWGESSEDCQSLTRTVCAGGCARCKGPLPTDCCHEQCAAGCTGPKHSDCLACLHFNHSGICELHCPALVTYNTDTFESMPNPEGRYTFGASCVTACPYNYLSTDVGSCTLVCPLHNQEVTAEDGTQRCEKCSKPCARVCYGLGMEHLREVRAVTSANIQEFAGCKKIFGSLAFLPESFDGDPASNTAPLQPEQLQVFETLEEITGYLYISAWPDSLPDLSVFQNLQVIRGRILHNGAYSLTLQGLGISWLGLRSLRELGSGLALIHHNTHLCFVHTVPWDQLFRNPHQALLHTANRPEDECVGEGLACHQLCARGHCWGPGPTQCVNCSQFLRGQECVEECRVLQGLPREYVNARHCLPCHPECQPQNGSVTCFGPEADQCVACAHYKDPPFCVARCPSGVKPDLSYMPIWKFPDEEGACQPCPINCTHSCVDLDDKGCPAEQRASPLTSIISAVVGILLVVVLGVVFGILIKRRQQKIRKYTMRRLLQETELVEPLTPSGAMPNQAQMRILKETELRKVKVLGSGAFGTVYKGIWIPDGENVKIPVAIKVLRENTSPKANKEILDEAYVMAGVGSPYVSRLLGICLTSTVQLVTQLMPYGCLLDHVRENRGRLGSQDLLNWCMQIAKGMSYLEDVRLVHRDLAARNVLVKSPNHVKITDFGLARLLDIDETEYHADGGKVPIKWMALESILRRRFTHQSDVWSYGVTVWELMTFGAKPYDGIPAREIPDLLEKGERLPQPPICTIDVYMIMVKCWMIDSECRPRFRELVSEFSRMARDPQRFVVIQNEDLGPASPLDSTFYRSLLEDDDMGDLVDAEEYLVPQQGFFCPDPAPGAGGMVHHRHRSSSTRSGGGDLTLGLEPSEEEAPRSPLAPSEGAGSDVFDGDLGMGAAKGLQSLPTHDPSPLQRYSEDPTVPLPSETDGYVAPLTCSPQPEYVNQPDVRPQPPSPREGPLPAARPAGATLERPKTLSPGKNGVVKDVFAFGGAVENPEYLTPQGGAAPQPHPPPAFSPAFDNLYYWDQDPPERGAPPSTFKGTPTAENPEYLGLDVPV

In the case of `C=CCn1c(O)c(C=NCCN(C)C)c(=O)[nH]c1=O`, the inhibition in test [1] was 0% (inactive); in test [8] it was -0.39% (inactive); in [9] it was -0.98% (inactive). Further, the viability in test [2] is 97.5%; in test [4], 97.5% (inactive); in test [5] it was 110% (inactive); in test [6], 97.2% (inactive); in test [7] (setting [10]) it was 94.1%; in test [7] (setting [11]), 97.2%. The Her2 level in test [3] is 108% (inactive). The differential viability (reversal) in test [7] (H69AR cells + 2 uM doxorubicin) is 3.12% (inactive).

For `Cc1ccccc1NC1=NCCCS1`, the inhibition in [1] was 3% (inactive); in [8], -4.61% (inactive); in test [9] it was -0.67% (inactive). Also, the viability in [2] was 106%; in test [4], 106% (inactive); in test [5], 99.3% (inactive); in test [6], 95.1% (inactive); in test [7] (setting [10]) it was 96.1%; in [7] (setting [11]) it was 95.1%. For the same molecule, in test [3], the Her2 level is 101% (inactive). In addition, the differential viability (reversal) in test [7] (H69AR cells + 2 uM doxorubicin) was -1.09% (inactive).

Take `O=c1[nH]c(=O)n(Cc2ccco2)c(O)c1C=NCCCn1ccnc1`: the inhibition in [1] is 0% (inactive); in test [8], 0.77% (inactive); in test [9], -3.33% (inactive). Also, the viability in [2] is 88.5%; in test [4] it was 88.5% (inactive); in test [5], 93.5% (inactive); in test [6], 95.2% (inactive); in test [7] (setting [10]), 94.8%; in test [7] (setting [11]), 95.2%. For the same molecule, the Her2 level in test [3] is 104% (inactive). In addition, the differential viability (reversal) in test [7] (H69AR cells + 2 uM doxorubicin) was 0.33% (inactive).

With `CN1C(=O)N(C)C(=O)C2(Cc3ccccc3N3CCOCC32)C1=O` (centres undefined), the inhibition in test [1] is 0% (inactive); in test [8], -6.8% (inactive); in test [9], -2.86% (inactive). Also, the viability in [2] is 104%; in [4] it was 104% (inactive); in test [5], 94.8% (inactive); in test [6], 102% (inactive); in test [7] (setting [10]), 94%; in test [7] (setting [11]), 102%. The Her2 level in [3] is 88% (inactive). Also, the differential viability (reversal) in [7] (H69AR cells + 2 uM doxorubicin) was 8.12% (inactive).

On to `COc1ccccc1-n1c(O)c(C=NCc2ccc3c(c2)OCO3)c(=O)[nH]c1=O`, for which the inhibition in test [1] is 7% (inactive); in [8], -2.43% (inactive); in [9] it was -0.48% (inactive). Moreover, the viability in [2] was 93.5%; in test [4], 93.5% (inactive); in [5], 81.3% (inactive); in [6], 91.8% (inactive); in test [7] (setting [10]), 88.3%; in [7] (setting [11]), 91.8%. Moreover, the Her2 level in [3] was 91.5% (inactive). Also, the differential viability (reversal) in test [7] (H69AR cells + 2 uM doxorubicin) is 3.46% (inactive).

For `CCCCCCn1c(O)c(C=NC2CCN(Cc3ccccc3)CC2)c(=O)[nH]c1=O`, the inhibition in test [1] was 0% (inactive); in [8], -1.05% (inactive); in test [9], 4.84% (inactive). The viability in test [2] was 83%; in test [4], 83% (inactive); in test [5], 72.3% (inactive); in [6], 74.8% (inactive); in test [7] (setting [10]), 68.8%; in test [7] (setting [11]) it was 74.8%. The Her2 level in [3] is 67.5% (inactive). The differential viability (reversal) in [7] (H69AR cells + 2 uM doxorubicin) was 5.99% (inactive).

As to `CCCCn1c(O)c(C(C)=NCCc2ccccc2)c(=O)[nH]c1=O`, the inhibition in test [1] was 0% (inactive); in test [8] it was -0.26% (inactive); in test [9], 9.51% (inactive). For the same molecule, the viability in test [2] is 88.5%; in [4], 88.5% (inactive); in [5] it was 95.6% (inactive); in test [6] it was 100% (inactive); in test [7] (setting [10]) it was 95.9%; in test [7] (setting [11]), 100%. Also, the Her2 level in [3] was 89.5% (inactive). Also, in test [7] (H69AR cells + 2 uM doxorubicin), the differential viability (reversal) is 4.16% (inactive).

For the molecule `Cc1cc(N2C(=O)C3CCCN3C2c2cccc(Cl)c2)no1` (centres undefined), the inhibition in [1] is 4% (inactive); in test [8], -0.13% (inactive); in [9] it was -0.97% (inactive). The viability in test [2] is 95%; in test [4], 95% (inactive); in [5] it was 89.3% (inactive); in test [6], 109% (inactive); in test [7] (setting [10]) it was 88%; in test [7] (setting [11]) it was 109%. Also, the Her2 level in test [3] is 96.5% (inactive). Also, the differential viability (reversal) in test [7] (H69AR cells + 2 uM doxorubicin) is 21% (inactive).

Consider `COc1ccc(OC)c(C(O)C(C)N)c1` (centres undefined), for which the inhibition in [1] was 0% (inactive). The viability in test [2] was 104%; in test [4] it was 104% (inactive); in [5], 108% (inactive); in [6] it was 98.1% (inactive); in test [7] (setting [10]), 105%; in test [7] (setting [11]), 98.1%. The Her2 level in test [3] is 118% (inactive). Also, in test [7] (H69AR cells + 2 uM doxorubicin), the differential viability (reversal) was -7.17% (inactive).

Consider `CCC(=NCCCN1CCOCC1)c1c(O)n(Cc2ccccc2)c(=O)[nH]c1=O`, for which the inhibition was 0% (inactive) in [1], -5.41% (inactive) in [8] and -5.56% (inactive) in test [9]. Also, the viability in [2] was 108%; in test [4] it was 108% (inactive); in [5], 84.3% (inactive); in test [6] it was 89.2% (inactive); in test [7] (setting [10]) it was 90.7%; in test [7] (setting [11]), 89.2%. Further, in test [3], the Her2 level is 107% (inactive). Besides, the differential viability (reversal) in test [7] (H69AR cells + 2 uM doxorubicin) is -1.53% (inactive).

On to `COc1ccc(C(=O)N2CCCC2=O)cc1`, for which the inhibition in test [1] is 10% (inactive). Besides, the viability is 110% in test [2]; 110% (inactive) in [4]; 119% (inactive) in test [5]; 103% (inactive) in test [6]; 89.1% in [7] (setting [10]); 103% in test [7] (setting [11]). The Her2 level in test [3] is 94.5% (inactive). For the same molecule, in test [7] (H69AR cells + 2 uM doxorubicin), the differential viability (reversal) is 13.5% (inactive).

Turning to `CCCCOc1ccc(CN2CCN(CCO)CC2)cc1`, the inhibition in test [1] was 0% (inactive); in test [8], 1.17% (inactive); in [9], -1.64% (inactive). The viability is 74% in [2]; 74% (inactive) in test [4]; 94.7% (inactive) in test [5]; 90.1% (inactive) in [6]; 77.9% in test [7] (setting [10]); 90.1% in test [7] (setting [11]). For the same molecule, the Her2 level in [3] is 91.5% (inactive). Further, in test [7] (H69AR cells + 2 uM doxorubicin), the differential viability (reversal) is 12.2% (inactive).

Consider `CC1CCC(C(=O)NC(C(=O)N2CCC3(CC2)OCCO3)C(C)C)CC1` (centres undefined), for which the results for the inhibition in [1], in test [8] and in test [9] were 3% (inactive), -6.36% (inactive) and -5.25% (inactive), respectively. Moreover, the viability in test [2] is 96.5%; in test [4], 96.5% (inactive); in test [5] it was 114% (inactive); in test [6], 99.5% (inactive); in test [7] (setting [10]), 91%; in [7] (setting [11]), 99.5%. Further, in [3], the Her2 level was 98.5% (inactive). Moreover, the differential viability (reversal) in test [7] (H69AR cells + 2 uM doxorubicin) is 8.49% (inactive).

On to `COc1ccc(OC)c(C2=NOC(C(=O)N3CCC4(CC3)OCCO4)C2)c1` (centres undefined), for which the inhibition in [1] was 7% (inactive); in [8], -6.49% (inactive); in test [9], 0.5% (inactive). Moreover, the viability in test [2] was 106%; in [4], 106% (inactive); in test [5], 103% (inactive); in [6], 99% (inactive); in test [7] (setting [10]), 86%; in test [7] (setting [11]), 99%. Further, in test [3], the Her2 level is 99% (inactive). Also, the differential viability (reversal) in test [7] (H69AR cells + 2 uM doxorubicin) was 13% (inactive).

`C[N+]1(C)[C@@H]2CC[C@H]1CC(OC(=O)C(CO)c1ccccc1)C2` (some centres undefined): the inhibition in [1] was 6% (inactive) and 13% (inactive). Also, the viability in [2] was 97.5% and 140%; in [4], 97.5% (inactive) and 140% (inactive); in test [5] it was 103% (inactive) and 106% (inactive); in test [6], 100% (inactive) and 112% (inactive); in [7] (setting [10]), 95.6% and 104%; in [7] (setting [11]), 100% and 112%. Also, the Her2 level in test [3] is 100% (inactive) and 106% (inactive). Also, the differential viability (reversal) in test [7] (H69AR cells + 2 uM doxorubicin) is 4.59% (inactive) and 7.77% (inactive).

Values taken from PubChem BioAssay.
